Tests used:
HepG2 cells = assay: Cellular toxicity, MTT assay; type: cell-based, human; conditions: 2–128 μL fluorous solvent added to culture medium, 48 h
Outline: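 HepG2 cells seeded at 2000 cells/well and allowed to adhere overnight. Dispersant at 10 nM–1 mM in culture medium, or 2–128 μL fluorous solvent added to the medium, for 48 h. Serum-free medium served as the negative control and 20% DMSO in serum-free medium as the positive control. Then 0.5 mg/mL MTT in serum-free medium for 2 h, formazan dissolved in DMSO, A540 read. Viability was normalized between the two controls.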

bacteria = assay: Control bacterial viability; type: cell-based; conditions: component alone: PFOc mixed with bacterial media, or PD-7 added to PBS
[1] = Temperature-dependent circular dichroism; type: physicochemical
Outline: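 Proteins were either diluted in PBS or dispersed in PFOc with 1 mM dispersant. The aqueous samples were heated between 40 and 90 °C, with a CD spectrum taken at each temperature. The PFOc dispersions were heat-treated at 40, 55, 70 and 85 °C for 15 min each, then mixed with PBS to elute the protein before CD. Each condition was run in triplicate, and representative spectra were reported.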

[2] = dispersed in PFOc using PD-7, heated up to 85 °C

Molecule | toxicity toward human liver cells (HepG2 cells) | MIC / bacterial viability (bacteria) | change in secondary structure on heating (CD) [1, 2] | change in secondary structure on heating (CD) ([1]; saline (PBS) control formulation, 40–85 °C)
FC(F)(F)C(F)(F)C(F)(F)C(F)(F)C(F)(F)C(F)(F)C(F)(F)C(F)(F)F [PFOc, perfluorooctane] | biocompatible | no MIC could be calculated | – | –
bovine serum albumin [BSA] | – | – | minimal changes in secondary structure | –
rabbit serum immunoglobulin [IgG] | – | – | minimal changes in secondary structure | –
β-galactosidase | – | – | minimal changes in secondary structure | –
bovine trypsin (protein, UniProt P00760 24-246, looked up) Serine protease 1: IVGGYTCGANTVPYQVSLNSGYHFCGGSLINSQWVVSAAHCYKSGIQVRLGEDNINVVEGNEQFISASKSIVHPSYNSNTLNNDIMLIKLKSAASLNSRVASISLPTSCASAGTQCLISGWGNTKSSGTSYPDVLKCLKAPILSDSSCKSAYPGQITSNMFCAGYLEGGKDSCQGDSGGPVVCSGKLQGIVSWGSGCAQKNKPGVYTKVCNYVSWIKQTIASN | – | – | minimal changes in secondary structure | minimal change in structure
